The source made the active and inactive calls. The calls are words filed in the database; no cut-off is given here.
Key:
[1] = molecular target: Protein arginine N-methyltransferase 6 (Homo sapiens, UniProt Q96LA8); assay: Inhibition of PRMT6 (unknown origin)
[2] = Inhibition of PRMT6 mutant 20 (unknown origin) using biotinylated H4(1 to 24) peptide as substrate preincubated for 20 mins in presence of [3H]SAM followed by substrate addition by scintillation proximity assay; parameters: species or system Homo sapiens
[3] = Inhibition of PRMT6 mutant 19 (unknown origin) using biotinylated H4(1 to 24) peptide as substrate preincubated for 20 mins in presence of [3H]SAM followed by substrate addition by scintillation proximity assay; parameters: species or system Homo sapiens
[4] = Inhibition of PRMT6 mutant 17 (unknown origin) using biotinylated H4(1 to 24) peptide as substrate preincubated for 20 mins in presence of [3H]SAM followed by substrate addition by scintillation proximity assay; parameters: species or system Homo sapiens
[5] = molecular target: Histone-lysine N-methyltransferase KMT5C (Homo sapiens) (UniProt Q86Y97); assay: Inhibition of SUV420H2 (unknown origin) at 1 to 10 uM; details: dose 1-10 µM
Histone-lysine N-methyltransferase KMT5C (Homo sapiens), sequence (Q86Y97 whole entry, looked up): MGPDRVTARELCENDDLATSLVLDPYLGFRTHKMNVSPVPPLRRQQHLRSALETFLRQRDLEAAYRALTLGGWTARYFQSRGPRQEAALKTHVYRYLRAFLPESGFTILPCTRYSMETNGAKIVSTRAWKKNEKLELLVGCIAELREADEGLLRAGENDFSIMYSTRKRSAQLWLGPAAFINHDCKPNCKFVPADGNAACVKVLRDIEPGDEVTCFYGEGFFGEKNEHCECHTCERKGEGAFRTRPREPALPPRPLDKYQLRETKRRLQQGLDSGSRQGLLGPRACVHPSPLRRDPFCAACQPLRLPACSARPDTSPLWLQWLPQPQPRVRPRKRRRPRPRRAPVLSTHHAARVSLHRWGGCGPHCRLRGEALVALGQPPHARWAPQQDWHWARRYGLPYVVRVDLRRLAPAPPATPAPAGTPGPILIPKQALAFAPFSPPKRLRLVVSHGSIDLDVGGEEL
In short: (§1)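 Part of a 33-methyltransferase selectivity panel covering 8 PRMTs, 21 PKMTs, 3 DNMTs and 1 RNA methyltransferase. Each compound was tested at 1 μM and at 10 μM, with n = 3.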

[6] = molecular target: Histone-lysine N-methyltransferase SUV39H2 (Homo sapiens) (UniProt Q9H5I1); assay: Inhibition of SUV39H2 (unknown origin) at 1 to 10 uM; details: dose 1-10 µM; in short: as §1
[7] = molecular target: Histone-lysine N-methyltransferase KMT5B (Homo sapiens) (UniProt Q4FZB7); assay: Inhibition of SUV420H1 (unknown origin) at 1 to 10 uM; details: dose 1-10 µM; in short: as §1
[8] = molecular target: Histone-lysine N-methyltransferase SUV39H1 (Homo sapiens) (UniProt O43463); assay: Inhibition of SUV39H1 (unknown origin) at 1 to 10 uM; details: dose 1-10 µM; in short: as §1
[9] = molecular target: Histone-lysine N-methyltransferase SETDB1 (Homo sapiens) (UniProt Q15047); assay: Inhibition of SETDB1 (unknown origin) at 1 to 10 uM; details: dose 1-10 µM; in short: as §1
[10] = molecular target: Histone-lysine N-methyltransferase EHMT2 (Homo sapiens) (UniProt Q96KQ7); assay: Inhibition of G9a (unknown origin) at 1 to 10 uM; details: dose 1-10 µM; in short: as §1
Histone-lysine N-methyltransferase EHMT2 (Homo sapiens), sequence (Q96KQ7 whole entry): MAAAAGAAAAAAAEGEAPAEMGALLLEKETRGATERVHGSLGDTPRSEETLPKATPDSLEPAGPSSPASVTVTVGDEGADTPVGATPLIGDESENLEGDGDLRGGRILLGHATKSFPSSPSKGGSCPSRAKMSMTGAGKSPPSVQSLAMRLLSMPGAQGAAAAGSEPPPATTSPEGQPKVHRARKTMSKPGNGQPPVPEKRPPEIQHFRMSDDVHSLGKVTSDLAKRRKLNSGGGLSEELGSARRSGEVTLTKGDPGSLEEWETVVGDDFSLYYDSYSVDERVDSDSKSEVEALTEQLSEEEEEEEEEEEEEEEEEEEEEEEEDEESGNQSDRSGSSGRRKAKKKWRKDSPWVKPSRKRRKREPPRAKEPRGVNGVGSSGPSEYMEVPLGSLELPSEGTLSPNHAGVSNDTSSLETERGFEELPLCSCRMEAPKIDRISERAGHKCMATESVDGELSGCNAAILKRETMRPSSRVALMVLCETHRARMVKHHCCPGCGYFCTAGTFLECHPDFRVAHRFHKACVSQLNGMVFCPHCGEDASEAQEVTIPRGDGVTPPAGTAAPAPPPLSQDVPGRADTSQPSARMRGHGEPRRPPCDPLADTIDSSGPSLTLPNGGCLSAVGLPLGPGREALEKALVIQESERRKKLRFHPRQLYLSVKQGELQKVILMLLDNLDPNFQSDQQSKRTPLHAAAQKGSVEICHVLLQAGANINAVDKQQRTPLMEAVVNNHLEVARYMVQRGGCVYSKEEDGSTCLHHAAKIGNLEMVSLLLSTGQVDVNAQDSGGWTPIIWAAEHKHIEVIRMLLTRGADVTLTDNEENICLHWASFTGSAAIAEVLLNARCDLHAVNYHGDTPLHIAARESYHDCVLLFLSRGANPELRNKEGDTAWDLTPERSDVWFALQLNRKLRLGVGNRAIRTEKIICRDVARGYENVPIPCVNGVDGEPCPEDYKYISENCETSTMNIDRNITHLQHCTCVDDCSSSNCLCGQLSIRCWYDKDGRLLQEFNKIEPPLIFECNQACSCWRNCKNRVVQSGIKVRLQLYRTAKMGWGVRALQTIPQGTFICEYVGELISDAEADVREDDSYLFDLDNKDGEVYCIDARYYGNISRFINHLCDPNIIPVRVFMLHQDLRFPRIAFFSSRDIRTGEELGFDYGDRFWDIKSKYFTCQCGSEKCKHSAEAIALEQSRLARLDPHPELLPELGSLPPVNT

[11] = molecular target: Histone-lysine N-methyltransferase EHMT1 (Homo sapiens) (UniProt Q9H9B1); assay: Inhibition of GLP (unknown origin) at 1 to 10 uM; details: dose 1-10 µM; in short: as §1
[12] = molecular target: Protein arginine N-methyltransferase 8 (Homo sapiens) (UniProt Q9NR22); assay: Inhibition of PRMT8 (unknown origin) at 1 to 10 uM; details: dose 1-10 µM; in short: as §1
Protein arginine N-methyltransferase 8 (Homo sapiens), sequence (Q9NR22 2-394 limits assumed): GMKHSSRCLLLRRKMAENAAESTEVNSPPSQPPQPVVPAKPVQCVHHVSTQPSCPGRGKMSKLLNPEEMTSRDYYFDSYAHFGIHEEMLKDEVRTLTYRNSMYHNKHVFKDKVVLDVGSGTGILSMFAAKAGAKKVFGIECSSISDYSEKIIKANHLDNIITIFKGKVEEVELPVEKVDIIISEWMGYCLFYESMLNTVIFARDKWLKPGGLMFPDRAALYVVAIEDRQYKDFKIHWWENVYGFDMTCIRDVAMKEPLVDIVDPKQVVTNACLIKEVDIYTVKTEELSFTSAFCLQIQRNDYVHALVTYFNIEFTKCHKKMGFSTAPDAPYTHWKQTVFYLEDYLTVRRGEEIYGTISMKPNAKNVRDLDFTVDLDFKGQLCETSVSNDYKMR

[13] = molecular target: Protein arginine N-methyltransferase 5 (Homo sapiens) (UniProt O14744); assay: Inhibition of PRMT5 (unknown origin) at 1 to 10 uM; details: dose 1-10 µM; in short: as §1
[14] = molecular target: Protein arginine N-methyltransferase 7 (Homo sapiens) (UniProt Q9NVM4); assay: Inhibition of PRMT7 (unknown origin) at 1 to 10 uM; details: dose 1-10 µM; in short: as §1
[15] = molecular target: Histone-arginine methyltransferase CARM1 (Homo sapiens) (UniProt Q86X55); assay: Inhibition of PRMT4 (unknown origin) at 1 to 10 uM; details: dose 1-10 µM; in short: as §1
[16] = molecular target: Protein arginine N-methyltransferase 3 (Homo sapiens) (UniProt O60678); assay: Inhibition of PRMT3 (unknown origin) at 1 to 10 uM; details: dose 1-10 µM; in short: as §1
[17] = molecular target: Protein arginine N-methyltransferase 1 (Homo sapiens) (UniProt Q99873); assay: Inhibition of PRMT1 (unknown origin) at 1 to 10 uM; details: dose 1-10 µM; in short: as §1
Protein arginine N-methyltransferase 1 (Homo sapiens), sequence (Q99873 whole entry, looked up): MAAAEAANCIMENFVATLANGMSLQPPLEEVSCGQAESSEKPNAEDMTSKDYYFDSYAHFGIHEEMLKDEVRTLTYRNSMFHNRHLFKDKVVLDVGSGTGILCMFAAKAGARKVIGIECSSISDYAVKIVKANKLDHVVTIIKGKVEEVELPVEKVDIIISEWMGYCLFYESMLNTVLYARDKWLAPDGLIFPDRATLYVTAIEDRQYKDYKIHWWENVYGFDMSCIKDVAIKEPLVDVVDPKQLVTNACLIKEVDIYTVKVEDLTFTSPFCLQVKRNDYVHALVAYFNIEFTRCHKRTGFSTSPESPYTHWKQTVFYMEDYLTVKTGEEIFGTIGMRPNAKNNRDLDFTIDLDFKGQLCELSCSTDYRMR

[18] = molecular target: Histone-lysine N-methyltransferase SETD7 (Homo sapiens) (UniProt Q8WTS6); assay: Inhibition of SETD7 (unknown origin) at 1 to 10 uM; details: dose 1-10 µM; in short: as §1
[19] = molecular target: N-lysine methyltransferase KMT5A (Homo sapiens) (UniProt Q9NQR1); assay: Inhibition of SETD8 (unknown origin) at 1 to 10 uM; details: dose 1-10 µM; in short: as §1
[20] = molecular target: Histone-lysine N-methyltransferase 2A (Homo sapiens) (UniProt Q03164); assay: Inhibition of MLL1 (unknown origin) at 1 to 10 uM; details: dose 1-10 µM; in short: as §1
[21] = molecular target: Histone-lysine N-methyltransferase 2C (Homo sapiens) (UniProt Q8NEZ4); assay: Inhibition of MLL3 (unknown origin) at 1 to 10 uM; details: dose 1-10 µM; in short: as §1
[22] = molecular target: Histone-lysine N-methyltransferase PRDM9 (Homo sapiens) (UniProt Q9NQV7); assay: Inhibition of PRDM9 (unknown origin) at 1 to 10 uM; details: dose 1-10 µM; in short: as §1
Histone-lysine N-methyltransferase PRDM9 (Homo sapiens), sequence (Q9NQV7 whole entry): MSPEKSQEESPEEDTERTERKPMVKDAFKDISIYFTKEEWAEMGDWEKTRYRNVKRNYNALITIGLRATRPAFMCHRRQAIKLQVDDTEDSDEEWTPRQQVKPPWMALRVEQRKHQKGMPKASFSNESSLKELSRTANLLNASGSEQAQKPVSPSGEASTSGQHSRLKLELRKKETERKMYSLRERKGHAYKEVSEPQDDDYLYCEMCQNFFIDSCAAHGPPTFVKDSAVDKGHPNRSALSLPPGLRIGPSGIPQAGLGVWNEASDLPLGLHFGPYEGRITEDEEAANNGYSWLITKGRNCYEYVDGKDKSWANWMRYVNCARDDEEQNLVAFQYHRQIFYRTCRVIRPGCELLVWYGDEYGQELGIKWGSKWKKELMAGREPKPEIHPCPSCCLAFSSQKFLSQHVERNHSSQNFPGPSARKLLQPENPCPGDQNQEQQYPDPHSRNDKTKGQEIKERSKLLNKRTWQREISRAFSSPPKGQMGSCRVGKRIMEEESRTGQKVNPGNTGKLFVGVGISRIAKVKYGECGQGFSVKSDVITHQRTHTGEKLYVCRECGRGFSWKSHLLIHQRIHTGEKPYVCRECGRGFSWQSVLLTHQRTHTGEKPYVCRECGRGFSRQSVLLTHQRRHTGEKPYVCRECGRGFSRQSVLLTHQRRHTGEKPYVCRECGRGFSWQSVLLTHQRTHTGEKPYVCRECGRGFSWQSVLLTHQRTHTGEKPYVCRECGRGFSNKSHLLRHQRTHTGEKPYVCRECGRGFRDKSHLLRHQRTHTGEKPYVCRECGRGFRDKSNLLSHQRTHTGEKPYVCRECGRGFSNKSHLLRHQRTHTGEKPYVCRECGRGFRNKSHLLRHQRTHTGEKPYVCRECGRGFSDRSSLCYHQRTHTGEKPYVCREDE

[23] = molecular target: Histone-lysine N-methyltransferase EZH2 (Homo sapiens) (UniProt Q15910); assay: Inhibition of PRC2 (unknown origin) at 1 to 10 uM; details: dose 1-10 µM; in short: as §1
[24] = molecular target: Histone-lysine N-methyltransferase SETD2 (Homo sapiens) (UniProt Q9BYW2); assay: Inhibition of SETD2 (unknown origin) at 1 to 10 uM; details: dose 1-10 µM; in short: as §1
[25] = molecular target: N-lysine methyltransferase SMYD2 (Homo sapiens) (UniProt Q9NRG4); assay: Inhibition of SMYD2 (unknown origin) at 1 to 10 uM; details: dose 1-10 µM; in short: as §1
[26] = molecular target: Histone-lysine N-methyltransferase SMYD3 (Homo sapiens) (UniProt Q9H7B4); assay: Inhibition of SMYD3 (unknown origin) at 1 to 10 uM; details: dose 1-10 µM; in short: as §1
[27] = molecular target: RNA 5'-monophosphate methyltransferase (Homo sapiens) (UniProt Q7Z5W3); assay: Inhibition of BCDIN3D (unknown origin) at 1 to 10 uM; details: dose 1-10 µM; in short: as §1
[28] = molecular target: DNA (cytosine-5)-methyltransferase 1 (Homo sapiens) (UniProt P26358); assay: Inhibition of DNMT1 (unknown origin) at 1 to 10 uM; details: dose 1-10 µM; in short: as §1
DNA (cytosine-5)-methyltransferase 1 (Homo sapiens), sequence (P26358 whole entry): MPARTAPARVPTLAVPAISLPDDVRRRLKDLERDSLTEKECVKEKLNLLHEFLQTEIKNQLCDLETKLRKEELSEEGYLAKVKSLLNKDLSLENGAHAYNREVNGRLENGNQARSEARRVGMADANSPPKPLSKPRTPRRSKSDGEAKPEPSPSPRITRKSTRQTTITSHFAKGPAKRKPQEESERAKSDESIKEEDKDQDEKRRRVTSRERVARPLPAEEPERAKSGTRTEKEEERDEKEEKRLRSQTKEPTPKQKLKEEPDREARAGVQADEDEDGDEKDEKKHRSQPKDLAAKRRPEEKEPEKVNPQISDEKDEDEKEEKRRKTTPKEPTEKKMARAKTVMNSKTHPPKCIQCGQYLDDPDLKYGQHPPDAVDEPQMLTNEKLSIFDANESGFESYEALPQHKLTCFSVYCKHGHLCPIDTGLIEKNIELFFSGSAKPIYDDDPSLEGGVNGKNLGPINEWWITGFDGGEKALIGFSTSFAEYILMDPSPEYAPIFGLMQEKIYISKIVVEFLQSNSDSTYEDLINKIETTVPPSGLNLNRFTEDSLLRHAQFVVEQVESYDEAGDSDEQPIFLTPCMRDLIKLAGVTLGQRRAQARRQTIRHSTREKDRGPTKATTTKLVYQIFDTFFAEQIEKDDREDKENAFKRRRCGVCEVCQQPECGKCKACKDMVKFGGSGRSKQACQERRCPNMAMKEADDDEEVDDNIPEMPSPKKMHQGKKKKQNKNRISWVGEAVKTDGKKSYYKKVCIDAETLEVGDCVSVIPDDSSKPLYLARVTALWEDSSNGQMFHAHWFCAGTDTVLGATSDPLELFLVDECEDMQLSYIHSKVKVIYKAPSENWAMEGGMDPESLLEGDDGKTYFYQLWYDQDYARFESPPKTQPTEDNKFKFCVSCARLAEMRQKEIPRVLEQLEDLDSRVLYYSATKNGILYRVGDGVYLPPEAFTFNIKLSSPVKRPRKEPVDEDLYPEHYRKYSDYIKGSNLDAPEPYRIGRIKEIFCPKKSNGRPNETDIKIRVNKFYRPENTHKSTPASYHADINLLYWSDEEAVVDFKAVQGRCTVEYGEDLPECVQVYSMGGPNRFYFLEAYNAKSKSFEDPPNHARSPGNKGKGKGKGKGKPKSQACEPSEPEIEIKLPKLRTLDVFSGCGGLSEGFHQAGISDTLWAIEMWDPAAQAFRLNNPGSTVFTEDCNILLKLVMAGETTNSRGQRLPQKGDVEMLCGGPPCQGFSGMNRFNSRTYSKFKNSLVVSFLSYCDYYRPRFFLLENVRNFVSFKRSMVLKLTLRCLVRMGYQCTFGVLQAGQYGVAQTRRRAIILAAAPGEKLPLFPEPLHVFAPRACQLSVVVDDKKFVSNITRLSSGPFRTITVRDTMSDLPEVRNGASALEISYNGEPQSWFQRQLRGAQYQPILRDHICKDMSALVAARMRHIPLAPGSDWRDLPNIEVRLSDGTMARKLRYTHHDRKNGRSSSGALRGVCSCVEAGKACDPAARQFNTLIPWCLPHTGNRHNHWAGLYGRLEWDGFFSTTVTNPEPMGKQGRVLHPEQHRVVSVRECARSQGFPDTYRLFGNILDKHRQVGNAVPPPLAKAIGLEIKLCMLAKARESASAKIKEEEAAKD

[29] = molecular target: DNA (cytosine-5)-methyltransferase 3A (Homo sapiens) (UniProt Q9Y6K1); assay: Inhibition of DNMT3A (unknown origin) at 1 to 10 uM; details: dose 1-10 µM; in short: as §1
[30] = molecular target: DNA (cytosine-5)-methyltransferase 3B (Homo sapiens) (UniProt Q9UBC3); assay: Inhibition of DNMT3B (unknown origin) at 1 to 10 uM; details: dose 1-10 µM; in short: as §1
[31] = molecular target: Histone-lysine N-methyltransferase, H3 lysine-79 specific (Homo sapiens) (UniProt Q8TEK3); assay: Inhibition of DOT1L (unknown origin) at 1 to 10 uM; details: dose 1-10 µM; in short: as §1
[32] = molecular target: Histone-lysine N-methyltransferase ASH1L (Homo sapiens) (UniProt Q9NR48); assay: Inhibition of ASH1L (unknown origin) at 1 to 10 uM; details: dose 1-10 µM; in short: as §1
[33] = molecular target: Histone-lysine N-methyltransferase, H3 lysine-36 specific (Homo sapiens) (UniProt Q96L73); assay: Inhibition of NSD1 (unknown origin) at 1 to 10 uM; details: dose 1-10 µM; in short: as §1
[34] = molecular target: Histone-lysine N-methyltransferase NSD2 (Homo sapiens) (UniProt O96028); assay: Inhibition of NSD2 (unknown origin) at 1 to 10 uM; details: dose 1-10 µM; in short: as §1
[35] = molecular target: Histone-lysine N-methyltransferase NSD3 (Homo sapiens) (UniProt Q9BZ95); assay: Inhibition of NSD3 (unknown origin) at 1 to 10 uM; details: dose 1-10 µM; in short: as §1
PNT2 = assay: Cytotoxicity against PNT2 cells at up to 10 uM measured after 3 days by CCK8 assay; format: cell-based; details: human, pnt2, 72 h, time 3 day
In short: (§2)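 Cells (1 × 10^4 per well) were seeded and, after 24 h, exposed for 3 days to serially diluted compound starting at 10 μM. CCK-8 (WST-8) reagent was then added for 4 h at 37 °C, and absorbance was read at 450 nm. Values are the average ± SD of three replicate experiments.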

MCF7 = assay: Cytotoxicity against MCF7 cells at up to 10 uM measured after 3 days by CCK8 assay; format: cell-based; details: human, mcf7, 72 h, time 3 day; in short: as §2
[36] = molecular target: Protein arginine N-methyltransferase 9 (Homo sapiens) (UniProt Q6P2P2); assay: Inhibition of PRMT9 (unknown origin) at 1 to 10 uM; details: dose 1-10 µM
HEK-293T [37] = assay: Cytotoxicity against HEK293T cells at 30 uM measured after 20 hrs by Western blot analysis; details: human
HEK293T [38] = assay: Inhibition of FLAG-tagged PRMT6 V86K/D88A mutant (unknown origin) expressed in HEK293T assessed as reduction in H3R2me2a level measured after 20 hrs by SDS gel electrophoresis relative to control; format: cell-based; details: Homo sapiens
In short: (§3)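 HEK293T cells were grown in DMEM with 10% FBS and penicillin/streptomycin. The next day they were transfected with FLAG-PRMT6 or the V86K/D88A mutant (1 μg DNA per well). After 4 h, medium was replaced with titrated compound for 20 h. Cells were lysed in benzonase-containing buffer, SDS was added to 1%, and lysates were western blotted for H3R2me2a or H4R3me2a, total H3/H4 and FLAG, with infrared detection at 800/700 nm.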

HEK293T [39] = assay: Inhibition of FLAG-tagged PRMT6 V86K/D88A mutant (unknown origin) expressed in HEK293T assessed as reduction in H4R3me2a level measured after 20 hrs by SDS gel electrophoresis relative to control; format: cell-based; details: Homo sapiens; in short: as §3
HEK-293T [40] = assay: Cytotoxicity against HEK293T cells at up to 10 uM measured after 3 days by CCK8 assay; format: cell-based; details: human, 72 h, time 3 day; in short: as §2

| inhibition [5] | inhibition [6] | inhibition [7] | inhibition [8] | inhibition [9] | inhibition [10] | inhibition [11] | inhibition [12] | inhibition [13] | inhibition [14] | inhibition [15] | inhibition [16] | inhibition [17] | inhibition [18] | inhibition [19] | inhibition [20] | inhibition [21] | inhibition [22] | inhibition [23] | inhibition [24] | Compound | other results |
| --- | --- | --- | --- | --- | --- | --- | --- | --- | --- | --- | --- | --- | --- | --- | --- | --- | --- | --- | --- | --- | --- |
| – | – | – | – | – | – | – | – | – | – | – | – | – | – | – | – | – | – | – | – | CNCCN1CCC(OCc2ccccc2)CC1 | IC50 [1]: 0.034 µM |
| – | – | – | – | – | – | – | – | – | – | – | – | – | – | – | – | – | – | – | – | Cc1ccc2c(c1)[C@@H](c1ccc(F)cc1)N(C(=O)c1ccc(Br)o1)CC(=O)N2 | IC50 [2]: 41 µM; IC50 [3]: 17 µM; IC50 [4]: 46 µM |
| inactive | inactive | inactive | inactive | inactive | inactive | inactive | inactive | inactive | inactive | inactive | inactive | inactive | inactive | inactive | inactive | inactive | inactive | inactive | inactive | Cc1cc(C)cc([C@H]2c3cc(C)ccc3NC(=O)CN2C(=O)c2ccc(Br)s2)c1 | inhibition [25]: inactive; inhibition [26]: inactive; inhibition [27]: inactive; inhibition [28]: inactive; inhibition [29]: inactive; inhibition [30]: inactive; inhibition [31]: inactive; inhibition [32]: inactive; inhibition [33]: inactive; inhibition [34]: inactive; inhibition [35]: inactive; Activity (PNT2): Non-Toxic; Activity (MCF7): Non-Toxic; inhibition [36]: inactive; Activity (HEK-293T [37]): Toxic |
| inactive | inactive | inactive | inactive | inactive | inactive | inactive | inactive | inactive | inactive | inactive | inactive | inactive | inactive | inactive | inactive | inactive | inactive | inactive | inactive | Cc1cc(C)cc([C@@H]2c3cc(C)ccc3NC(=O)CN2C(=O)c2ccc(Br)s2)c1 | inhibition [25]: inactive; inhibition [26]: inactive; inhibition [27]: inactive; inhibition [28]: inactive; inhibition [29]: inactive; inhibition [30]: inactive; inhibition [31]: inactive; inhibition [32]: inactive; inhibition [33]: inactive; inhibition [34]: inactive; inhibition [35]: inactive; inhibition (HEK293T [38]): 100%; inhibition (HEK293T [39]): 100%; Activity (HEK-293T [40]): Non-Toxic; Activity (PNT2): Non-Toxic; Activity (MCF7): Non-Toxic; inhibition [36]: inactive |
